From ChEMBL document CHEMBL4312027, “Synthesis, characterization, and biological activity of a triphenylphosphonium-containing imidazolium salt against select bladder cancer cell lines” (Eur J Med Chem, 2020) come the findings set out here.

The source made the active and inactive calls. The rule behind the calls is not given here.

Assay [1] deals with RT-112. As to the kind of experiment: Mito-toxicity in mitochondria isolated from human RT112 cells assessed as increase in cytochrome C release at 100 uM incubated for 1 hr and measured after 1 to 4 hrs incubation in preservative buffer by Western blot analysis. The format is functional.
For assay [2], the system named is RT-112. As to the kind of experiment: Induction of mitochondrial membrane depolarization in human RT112 cells at 100 uM incubated for 1 hr and measured after 2 hrs recovery time by JC-1 staining based confocal microscopy. The format is functional, cell-based. In outline: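 RT112 cells plated on glass-bottom dishes and incubated overnight. They were treated for 45 min, then JC-1 (final 10 μg/mL) was added to the medium for a further 15 min. Live cells were imaged by confocal microscopy (ex 485 nm; em 530 and 590 nm) every 15 min for 6 h. Red polarized versus green depolarized mitochondria were scored, with CCCP as positive control.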

As to `N#CC(C#N)=NNc1cccc(Cl)c1`, the result in assay [1] and in assay [2] was Active.
